Measurements reported in ChEMBL document CHEMBL5058577, “EUbOPEN Chemogenomics Library 2 (Multiplex)” (2022).

Tested on: HEK-293T
Assay: Multiplex assay against HEK293T
Type: toxicity, cell-based
Conditions: human
In short: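 Compound was added to live cells that had been stained at seeding with Hoechst33342, BioTracker Green Microtubule Cytoskeleton Dye, MitoTracker Red and Annexin V Alexa Fluor 680, and imaging followed on a CQ1 microscope at 37°C and 5% CO2. CellPathfinder machine-learning gating divided cells into Hoechst high-intensity objects or normal cells, normal cells into healthy, pyknosed or fragmented nuclei, and pyknosed cells into mitotic or apoptotic. Tubulin, mitochondrial-mass and membrane-permeability phenotypes are per cents of healthy-nucleus cells.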

[1] = 12 h, 1 µM, compound concentration 1 uM, replicate 1
[2] = 12 h, 1 µM, compound concentration 1 uM, replicate 2
[3] = 12 h, 10 µM, compound concentration 10 uM, replicate 1
[4] = 12 h, 10 µM, compound concentration 10 uM, replicate 2
[5] = 24 h, 1 µM, compound concentration 1 uM, replicate 1
[6] = 24 h, 1 µM, compound concentration 1 uM, replicate 2
[7] = 24 h, 10 µM, compound concentration 10 uM, replicate 1
[8] = 24 h, 10 µM, compound concentration 10 uM, replicate 2
[9] = 48 h, 1 µM, compound concentration 1 uM, replicate 1
[10] = 48 h, 1 µM, compound concentration 1 uM, replicate 2
[11] = 48 h, 10 µM, compound concentration 10 uM, replicate 1
[12] = 48 h, 10 µM, compound concentration 10 uM, replicate 2

Compound: CCOc1c2c(c(OCC)c3ncccc13)CN(c1ccc(CS(=O)(=O)NC(=O)Cc3ccccc3OC)cc1C)C2=O
- Population Apoptotic (%) [1]: 33%
- Population Fragmented Nuclei (%) [1]: 3%
- Population Healthy Nuclei (%) [1]: 81%
- Population Hoechst High Intensity Objects (%) [1]: 6%
- Population Membrane Permeable-Phenotype (%) [1]: 0%
- Population Mitochondria Different-Phenotype (%) [1]: 43%
- Population Mitotic Cells (%) [1]: 66%
- Population Normal (%) [1]: 93%
- Population Pyknosed Nuclei (%) [1]: 14%
- Population Tubulin-Different-Phenotype (%) [1]: 31%
- Total Cell Count [1]: 356
- Population Apoptotic (%) [2]: 35%
- Population Fragmented Nuclei (%) [2]: 5%
- Population Healthy Nuclei (%) [2]: 82%
- Population Hoechst High Intensity Objects (%) [2]: 5%
- Population Mitochondria Different-Phenotype (%) [2]: 54%
- Population Mitotic Cells (%) [2]: 64%
- Population Normal (%) [2]: 94%
- Population Pyknosed Nuclei (%) [2]: 12%
- Population Tubulin-Different-Phenotype (%) [2]: 16%
- Total Cell Count [2]: 355
- Population Apoptotic (%) [3]: 45%
- Population Fragmented Nuclei (%) [3]: 9%
- Population Healthy Nuclei (%) [3]: 78%
- Population Hoechst High Intensity Objects (%) [3]: 4%
- Population Membrane Permeable-Phenotype (%) [3]: 0%
- Population Mitochondria Different-Phenotype (%) [3]: 49%
- Population Mitotic Cells (%) [3]: 54%
- Population Normal (%) [3]: 95%
- Population Pyknosed Nuclei (%) [3]: 12%
- Population Tubulin-Different-Phenotype (%) [3]: 34%
- Total Cell Count [3]: 367
- Population Apoptotic (%) [4]: 53%
- Population Fragmented Nuclei (%) [4]: 7%
- Population Healthy Nuclei (%) [4]: 76%
- Population Hoechst High Intensity Objects (%) [4]: 9%
- Population Mitochondria Different-Phenotype (%) [4]: 72%
- Population Mitotic Cells (%) [4]: 46%
- Population Normal (%) [4]: 90%
- Population Pyknosed Nuclei (%) [4]: 16%
- Population Tubulin-Different-Phenotype (%) [4]: 29%
- Total Cell Count [4]: 362
- Population Apoptotic (%) [5]: 35%
- Population Fragmented Nuclei (%) [5]: 11%
- Population Healthy Nuclei (%) [5]: 73%
- Population Hoechst High Intensity Objects (%) [5]: 5%
- Population Membrane Permeable-Phenotype (%) [5]: 0%
- Population Mitochondria Different-Phenotype (%) [5]: 28%
- Population Mitotic Cells (%) [5]: 64%
- Population Normal (%) [5]: 94%
- Population Pyknosed Nuclei (%) [5]: 14%
- Population Tubulin-Different-Phenotype (%) [5]: 20%
- Total Cell Count [5]: 462
- Population Apoptotic (%) [6]: 27%
- Population Fragmented Nuclei (%) [6]: 5%
- Population Healthy Nuclei (%) [6]: 85%
- Population Hoechst High Intensity Objects (%) [6]: 3%
- Population Mitochondria Different-Phenotype (%) [6]: 27%
- Population Mitotic Cells (%) [6]: 72%
- Population Normal (%) [6]: 96%
- Population Pyknosed Nuclei (%) [6]: 8%
- Population Tubulin-Different-Phenotype (%) [6]: 10%
- Total Cell Count [6]: 473
- Population Apoptotic (%) [7]: 18%
- Population Fragmented Nuclei (%) [7]: 10%
- Population Healthy Nuclei (%) [7]: 75%
- Population Hoechst High Intensity Objects (%) [7]: 4%
- Population Membrane Permeable-Phenotype (%) [7]: 0%
- Population Mitochondria Different-Phenotype (%) [7]: 36%
- Population Mitotic Cells (%) [7]: 81%
- Population Normal (%) [7]: 95%
- Population Pyknosed Nuclei (%) [7]: 14%
- Population Tubulin-Different-Phenotype (%) [7]: 28%
- Total Cell Count [7]: 446
- Population Apoptotic (%) [8]: 32%
- Population Fragmented Nuclei (%) [8]: 8%
- Population Healthy Nuclei (%) [8]: 82%
- Population Hoechst High Intensity Objects (%) [8]: 8%
- Population Membrane Permeable-Phenotype (%) [8]: 1%
- Population Mitochondria Different-Phenotype (%) [8]: 49%
- Population Mitotic Cells (%) [8]: 67%
- Population Normal (%) [8]: 91%
- Population Pyknosed Nuclei (%) [8]: 9%
- Population Tubulin-Different-Phenotype (%) [8]: 17%
- Total Cell Count [8]: 481
- Population Apoptotic (%) [9]: 29%
- Population Fragmented Nuclei (%) [9]: 13%
- Population Healthy Nuclei (%) [9]: 79%
- Population Hoechst High Intensity Objects (%) [9]: 3%
- Population Membrane Permeable-Phenotype (%) [9]: 0%
- Population Mitochondria Different-Phenotype (%) [9]: 20%
- Population Mitotic Cells (%) [9]: 70%
- Population Normal (%) [9]: 96%
- Population Pyknosed Nuclei (%) [9]: 6%
- Population Tubulin-Different-Phenotype (%) [9]: 13%
- Total Cell Count [9]: 822
- Population Apoptotic (%) [10]: 33%
- Population Fragmented Nuclei (%) [10]: 11%
- Population Healthy Nuclei (%) [10]: 83%
- Population Hoechst High Intensity Objects (%) [10]: 1%
- Population Mitochondria Different-Phenotype (%) [10]: 14%
- Population Mitotic Cells (%) [10]: 66%
- Population Normal (%) [10]: 98%
- Population Pyknosed Nuclei (%) [10]: 5%
- Population Tubulin-Different-Phenotype (%) [10]: 7%
- Total Cell Count [10]: 770
- Population Apoptotic (%) [11]: 41%
- Population Fragmented Nuclei (%) [11]: 13%
- Population Healthy Nuclei (%) [11]: 78%
- Population Hoechst High Intensity Objects (%) [11]: 4%
- Population Membrane Permeable-Phenotype (%) [11]: 1%
- Population Mitochondria Different-Phenotype (%) [11]: 32%
- Population Mitotic Cells (%) [11]: 58%
- Population Normal (%) [11]: 95%
- Population Pyknosed Nuclei (%) [11]: 8%
- Population Tubulin-Different-Phenotype (%) [11]: 16%
- Total Cell Count [11]: 631
- Population Apoptotic (%) [12]: 33%
- Population Fragmented Nuclei (%) [12]: 12%
- Population Healthy Nuclei (%) [12]: 81%
- Population Hoechst High Intensity Objects (%) [12]: 3%
- Population Membrane Permeable-Phenotype (%) [12]: 0%
- Population Mitochondria Different-Phenotype (%) [12]: 22%
- Population Mitotic Cells (%) [12]: 66%
- Population Normal (%) [12]: 96%
- Population Pyknosed Nuclei (%) [12]: 6%
- Population Tubulin-Different-Phenotype (%) [12]: 11%
- Total Cell Count [12]: 724
